The test system of one series is SARS-CoV-2. The series can be described thus: Antiviral activity against SARS-CoV-2 in Vero E6 cells. It counts as cell-based.
Series [1] is described as follows: Stability in simulated intestinal fluid. It counts as in vitro ADME. The settings on record: SIF with pancreatin. An outline of the steps:
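Simulated intestinal fluid was made to the USP recipe: KH2PO4, 0.2 M NaOH and 10 g/L pancreatin, adjusted to pH 6.8. Test compound stock (2 μM in DMF) was diluted into the fluid and incubated at 37 °C for up to 24 h, sampled at 0, 1, 2, 3, 4, 6 and 24 h. Reactions were stopped with ice-cold acetonitrile, centrifuged, and supernatants analysed by HPLC.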

The next series concerns ICR mice. Description: Acute toxicity study in ICR mice. In kind it is in vivo. An outline of the steps:
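Male ICR mice (28–36 g), 15 animals randomised into five groups of three, fasted 16 h. Each group received one oral gavage dose of test compound at 50, 100, 200, 500 or 1000 mg/kg in 5% DMSO, 5% Solution Hs15 and 90% saline. Mortality was recorded over 7 days; body weight, organ weight and tissue histology were assessed after sacrifice.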

For series [2] the following is noted: dogs; cited from earlier work.
For series [3] the following is noted: rats; cited from earlier work.
The next series is described as follows: physchem. The settings on record: pH 6.
For series [4] the following is noted: cynomolgus monkeys; cited from earlier work.

Converted amounts (≈) assume the structure as drawn. Where two headings read alike, the source gives them in different places.

Regarding `N#C[C@@]1(c2cc(Cl)c3c(N)ncnn23)O[C@H](CO)[C@@H](O)[C@H]1O` [Compound 1a, (2R,3R,4S,5R)-2-(4-amino-5-chloropyrrolo[2,1-f][1,2,4]triazin-7-yl)-3,4-dihydroxy-5-(hydroxymethyl)tetrahydrofuran-2-carbonitrile], in the series on SARS-CoV-2, the “anti-SARS-CoV-2 activity (in words)” value is “loss of the anti-SARS-CoV-2 activity”.

Take `N#C[C@@]1(c2cc(F)c3c(N)ncnn23)O[C@H](CO)[C@@H](O)[C@H]1O` [Compound 1c, (2R,3R,4S,5R)-2-(4-amino-5-fluoropyrrolo[2,1-f][1,2,4]triazin-7-yl)-3,4-dihydroxy-5-(hydroxymethyl)tetrahydrofuran-2-carbonitrile]: the entries for the “anti-SARS-CoV-2 activity (in words)” value in the series with SARS-CoV-2 and in the series with SARS-CoV-2 (listed as 3c) were “able to inhibit the viral replication” and “moderate anti-SARS-CoV-2 activity”, respectively.

As to `N#Cc1cc([C@]2(C#N)O[C@H](CO)[C@@H](O)[C@H]2O)n2ncnc(N)c12` [Compound 1d, 4-amino-7-((2R,3R,4S,5R)-2-cyano-3,4-dihydroxy-5-(hydroxymethyl)tetrahydrofuran-2-yl)pyrrolo[2,1-f][1,2,4]triazine-5-carbonitrile], in the series on SARS-CoV-2, the “anti-SARS-CoV-2 activity (in words)” value is recorded as “loss of the anti-SARS-CoV-2 activity”.

On to `OC[C@H]1O[C@@H](c2ccc3c(NO)ncnn23)[C@H](O)[C@@H]1O` [Compound 3b, (2S,3R,4S,5R)-2-(4-(hydroxyamino)pyrrolo[2,1-f][1,2,4]triazin-7-yl)-5-(hydroxymethyl)tetrahydrofuran-3,4-diol], for which the “anti-SARS-CoV-2 activity (in words)” value in the series on SARS-CoV-2 is on record as “did not show any antiviral activity”.

Turning to `CC(C)C(=O)O[C@H]1[C@@H](O)[C@](C#N)(c2ccc3c(N)ncnn23)O[C@@H]1CO` [Compound 5a, (2R,3S,4R,5R)-5-(4-aminopyrrolo[2,1-f][1,2,4]triazin-7-yl)-5-cyano-4-hydroxy-2-(hydroxymethyl)tetrahydrofuran-3-yl isobutyrate], the “stability in SIF (in words)” value in series [1] is “good stability”.

Regarding `CC(C)C(=O)OC[C@H]1O[C@@](C#N)(c2ccc3c(N)ncnn23)[C@H](O)[C@@H]1O` [Compound 5c, ((2R,3S,4R,5R)-5-(4-aminopyrrolo[2,1-f][1,2,4]triazin-7-yl)-5-cyano-3,4-dihydroxytetrahydrofuran-2-yl)methyl isobutyrate], the “well tolerated oral dosage” value in the series on ICR mice (single oral dose) is “up to 1000 mg/kg”. The mortality result in the series on ICR mice (single oral gavage 50-1000 mg/kg, 7-day observation period) is given as “No mortality”. Further, the “changes in body weight, organ weight, or tissue histology” value with ICR mice (single oral gavage 50-1000 mg/kg, after sacrifice) was “No significant changes”.

On to `CCC(CC)COC(=O)[C@H](C)N[P@](=O)(OC[C@H]1O[C@@](C#N)(c2cc(F)c3c(N)ncnn23)[C@H](O)[C@@H]1O)Oc1ccccc1` [Compound 7, 2-ethylbutyl ((S)-(((2R,3S,4R,5R)-5-(4-amino-5-fluoropyrrolo[2,1-f][1,2,4]triazin-7-yl)-5-cyano-3,4-dihydroxytetrahydrofuran-2-yl)methoxy)(phenoxy)phosphoryl)-L-alaninate], for which the “anti-SARS-CoV-2 activity (in words)” value in the series on SARS-CoV-2 is on record as “reduced activity”.

The solubility is the dissolved amount per volume that the medium holds. In the case of `N#C[C@@]1(c2ccc3c(N)ncnn23)O[C@H](CO)[C@@H](O)[C@H]1O` [GS-441524], the “F (oral bioavailability)” value is reported as 85% in series [2], 33% in series [3] and 8.3% in series [4]. The compound also had a solubility in the series “physchem” of 105 µg/mL (≈ 360 µM).

In the series with SARS-CoV-2 (at 5 µM), “(3R,4S,5R)-2-(4-aminopyrrolo[2,1-f][1,2,4]triazin-7-yl)-2-cyclopropyl-5-(hydroxymethyl)tetrahydrofuran-3,4-diol [Compound 2d]” had an Inhibition rate of less than 10%.

These data come from publication PMC8354861 (Bioorganic & Medicinal Chemistry, 2021).
